Laboratory results reported in ChEMBL document CHEMBL2417509, “Synthesis and biological evaluation of prodigiosene conjugates of porphyrin, estrone and 4-hydroxytamoxifen” (2013).

Experiments:
Assay type in all cases: functional
U-251 = assay: Cytotoxicity against human U251 cells after 2 days by sulforhodamine B assay; details: U-251, 48 h
How it was run: (§1)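 NCI DTP NCI60 multi-dose screen (59 human tumour lines available). Cells exposed to compound over a 5-log mol/L concentration range for 2 days, then fixed and stained with sulphorhodamine B, with optical density read. Growth inhibition calculated relative to time-zero cells and untreated cells, giving GI50 (half-maximal growth inhibition concentration). Average of two replicates.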

TK-10 = assay: Cytotoxicity against human TK10 cells after 2 days by sulforhodamine B assay; details: TK-10, 48 h; how it was run: as §1
HCT-116 = assay: Cytotoxicity against human HCT116 cells after 2 days by sulforhodamine B assay; details: HCT-116, 48 h
How it was run: (§2)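 NCI60 multi-dose screen, 59 human tumour lines available. Cells exposed to compound across a 5-log mol/L concentration range for 2 days, then fixed and stained with sulphorhodamine B, optical density read. Growth inhibition calculated against time-zero control and untreated cells. GI50 derived from the dose series, average of two replicates.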

SK-MEL-2 = assay: Cytotoxicity against human SK-MEL-2 cells after 2 days by sulforhodamine B assay; details: SK-MEL-2, 48 h; how it was run: as §2
A498 = assay: Cytotoxicity against human A498 cells after 2 days by sulforhodamine B assay; details: A498, 48 h; how it was run: as §2
SR = assay: Cytotoxicity against human SR cells after 2 days by sulforhodamine B assay; details: 48 h; how it was run: as §1
SW-620 = assay: Cytotoxicity against human SW620 cells after 2 days by sulforhodamine B assay; details: SW-620, 48 h; how it was run: as §1
NCI-H226 = assay: Cytotoxicity against human NCI-H226 cells after 2 days by sulforhodamine B assay; details: NCI-H226, 48 h; how it was run: as §2
SF-268 = assay: Cytotoxicity against human SF268 cells after 2 days by sulforhodamine B assay; details: SF-268, 48 h; how it was run: as §2
NCI-H23 = assay: Cytotoxicity against human NCI-H23 cells after 2 days by sulforhodamine B assay; details: NCI-H23, 48 h; how it was run: as §2
UO-31 = assay: Cytotoxicity against human UO31 cells after 2 days by sulforhodamine B assay; details: UO-31, 48 h; how it was run: as §1
SK-MEL-5 = assay: Cytotoxicity against human SK-MEL-5 cells after 2 days by sulforhodamine B assay; details: SK-MEL-5, 48 h; how it was run: as §2
786-0 = assay: Cytotoxicity against human 786-0 cells after 2 days by sulforhodamine B assay; details: 786-0, 48 h; how it was run: as §2
[1] = Cytotoxicity against human Hs578T cells after 2 days by sulforhodamine B assay; details: Hs-578T, 48 h; how it was run: as §2
RXF 393 = assay: Cytotoxicity against human RXF393 cells after 2 days by sulforhodamine B assay; details: RXF 393, 48 h; how it was run: as §2
NCI-H322M = assay: Cytotoxicity against human NCI-H322M cells after 2 days by sulforhodamine B assay; details: 48 h; how it was run: as §2
MCF7 = assay: Cytotoxicity against human MCF7 cells after 2 days by sulforhodamine B assay; details: MCF7, 48 h; how it was run: as §2
NCI-H460 = assay: Cytotoxicity against human NCI-H460 cells after 2 days by sulforhodamine B assay; details: NCI-H460, 48 h; how it was run: as §2
HCT-15 = assay: Cytotoxicity against human HCT15 cells after 2 days by sulforhodamine B assay; details: HCT-15, 48 h; how it was run: as §2
OVCAR-8 = assay: Cytotoxicity against human OVCAR8 cells after 2 days by sulforhodamine B assay; details: OVCAR-8, 48 h; how it was run: as §2
PC-3 = assay: Cytotoxicity against human PC3 cells after 2 days by sulforhodamine B assay; details: PC-3, 48 h; how it was run: as §2
MDA-MB-231 = assay: Cytotoxicity against human MDA-MB-231 cells after 2 days by sulforhodamine B assay; details: MDA-MB-231, 48 h; how it was run: as §2
HCC 2998 = assay: Cytotoxicity against human HCC2998 cells after 2 days by sulforhodamine B assay; details: HCC 2998, 48 h; how it was run: as §2
Malme-3M = assay: Cytotoxicity against human MALME-3M cells after 2 days by sulforhodamine B assay; details: 48 h; how it was run: as §2
MDA-MB-468 = assay: Cytotoxicity against human MDA-MB-468 cells after 2 days by sulforhodamine B assay; details: MDA-MB-468, 48 h; how it was run: as §2
SF-539 = assay: Cytotoxicity against human SF539 cells after 2 days by sulforhodamine B assay; details: SF-539, 48 h; how it was run: as §2
HOP-62 = assay: Cytotoxicity against human HOP62 cells after 2 days by sulforhodamine B assay; details: HOP-62, 48 h; how it was run: as §2
UACC-62 = assay: Cytotoxicity against human UACC62 cells after 2 days by sulforhodamine B assay; details: UACC-62, 48 h; how it was run: as §1
HT-29 = assay: Cytotoxicity against human HT-29 cells after 2 days by sulforhodamine B assay; details: HT-29, 48 h; how it was run: as §2
[2] = Cytotoxicity against human NCI-ADR-RES cells after 2 days by sulforhodamine B assay; details: 48 h; how it was run: as §2
BT-549 = assay: Cytotoxicity against human BT549 cells after 2 days by sulforhodamine B assay; details: BT-549, 48 h; how it was run: as §2
[3] = read-out: LC50 (the source's name)

COc1cc(-c2ccc[nH]2)[nH]c1/C=C1\N=C(C)C(C(=O)CCC(=O)Oc2ccc3c(c2)CC[C@@H]2[C@@H]3CC[C@]3(C)C(=O)CC[C@@H]23)=C1C
GI50 (U-251): 3.41 µM | LC50 (U-251): > 100 µM | TGI (U-251): > 100 µM | GI50 (TK-10): 27.8 µM | LC50 (TK-10): > 100 µM | TGI (TK-10): > 100 µM | GI50 (HCT-116): 0.8 µM | LC50 (concentration killing 50% of cells vs time zero) (HCT-116): > 100 µM | TGI (HCT-116): > 100 µM | GI50 (SK-MEL-2): 15.6 µM | LC50 (SK-MEL-2): > 100 µM | TGI (SK-MEL-2): 58.8 µM | GI50 (A498): 8.49 µM | LC50 (A498): > 100 µM | TGI (A498): 59.1 µM | GI50 (SR): 0.72 µM | LC50 (concentration giving 50% net cell kill) (SR): > 100 µM | TGI (SR): > 100 µM | GI50 (SW-620): 0.77 µM | LC50 (concentration killing 50% of cells) (SW-620): > 100 µM | TGI (SW-620): > 100 µM | GI50 (NCI-H226): 11.1 µM | LC50 (NCI-H226): > 100 µM | TGI (NCI-H226): > 100 µM | GI50 (SF-268): 5.62 µM | LC50 (concentration killing 50% of cells) (SF-268): > 100 µM | TGI (SF-268): > 100 µM | GI50 (NCI-H23): 9.8 µM | LC50 (concentration killing 50% of cells) (NCI-H23): > 100 µM | TGI (NCI-H23): > 100 µM | GI50 (UO-31): 4.15 µM | LC50 (UO-31): > 100 µM | TGI (UO-31): 31 µM | GI50 (SK-MEL-5): 3.5 µM | LC50 (concentration killing 50% of cells) (SK-MEL-5): 68.8 µM | TGI (SK-MEL-5): 19.6 µM | GI50 (786-0): 5.99 µM | LC50 (concentration killing 50% of cells) (786-0): > 100 µM | TGI (786-0): 40 µM | GI50 [1]: 14.2 µM | TGI [1]: > 100 µM | CC50 [1, 3]: > 100 µM | GI50 (RXF 393): 11.7 µM | LC50 (concentration killing 50% of cells) (RXF 393): > 100 µM | TGI (RXF 393): > 100 µM | GI50 (NCI-H322M): 32.6 µM | LC50 (concentration killing 50% of cells) (NCI-H322M): > 100 µM | TGI (NCI-H322M): > 100 µM | GI50 (MCF7): 1.91 µM | LC50 (concentration giving 50% net cell kill) (MCF7): > 100 µM | TGI (MCF7): > 100 µM | GI50 (NCI-H460): 3.09 µM | LC50 (NCI-H460): > 100 µM | TGI (NCI-H460): > 100 µM | GI50 (HCT-15): 2.6 µM | LC50 (HCT-15): > 100 µM | TGI (HCT-15): > 100 µM | GI50 (OVCAR-8): 8.36 µM | LC50 (OVCAR-8): > 100 µM | TGI (OVCAR-8): > 100 µM | GI50 (PC-3): 7.45 µM | LC50 (concentration killing 50% of cells) (PC-3): > 100 µM | TGI (PC-3): > 100 µM | GI50 (MDA-MB-231): 0.27 µM | LC50 (MDA-MB-231): 23 µM | TGI (MDA-MB-231): 1.21 µM | GI50 (HCC 2998): 17 µM | LC50 (50% lethal concentration) (HCC 2998): > 100 µM | TGI (HCC 2998): > 100 µM | GI50 (Malme-3M): 29 µM | LC50 (Malme-3M): > 100 µM | TGI (Malme-3M): > 100 µM | GI50 (MDA-MB-468): 17 µM | LC50 (MDA-MB-468): > 100 µM | TGI (MDA-MB-468): > 100 µM | GI50 (SF-539): 15.5 µM | LC50 (SF-539): > 100 µM | TGI (SF-539): > 100 µM | GI50 (HOP-62): 18.3 µM | TGI (HOP-62): 65.9 µM | CC50 (HOP-62; [3]): > 100 µM | GI50 (UACC-62): 3.71 µM | TGI (UACC-62): 17.6 µM | CC50 (UACC-62; [3]): 65.1 µM | GI50 (HT-29): 0.87 µM | LC50 (HT-29): > 100 µM | TGI (HT-29): > 100 µM | GI50 [2]: 13.1 µM | TGI [2]: > 100 µM | CC50 [2, 3]: > 100 µM | GI50 (BT-549): 15.6 µM | LC50 (concentration killing 50% of cells present at time zero) (BT-549): > 100 µM | TGI (BT-549): > 100 µM
